Results taken from the RNAGym collection of RNA variant scans (doi:10.1126/science.aae0568).
This sample holds only a part of the variants without activity.

B1: tRNA (parent)
chain: GUUCCGUUGGCGUAAUGGUAACGCGUCUCCCUCCUAAGGAGAAGACUGCGGGUUCGAGUCCCGUACGGAACG

Variants of: B1
Assay: yeast fitness relative to wild type (ratio to wild type); higher = fitter; tRNA-Arg(CCU), competitive growth, 37 C, YPD
Procedure, shortened: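 For this measurement, the tRNA-Arg(CCU) gene was varied by chemical synthesis at a 3% per-site mutation rate across 69 sites, and each variant was placed at the native genomic locus in Saccharomyces cerevisiae. The pooled strains went through a 24-hour competition in YPD at 37°C in six parallel replicates, with amplicons from start and end populations read by 100-nucleotide paired-end sequencing. Darwinian fitness relative to wild type followed from the change in each genotype's frequency. Genotypes needed ≥ 100 starting reads, and estimates < 0.5 were set to 0.5.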

Compared with GUUCCGUUGGCGUAAUGGUAGCGCGUCUCCCUCCUAAGCAGAAGACUGCGGGUUCGAGUCCCGUACGGCACG [A21G G39C A69C], GUUCCGUUGGCGUAAUGGUAGCGCGUCUCCCUCCUAAGGAAAAGACUGCGGGUUCGAGUUCCGUACGGAACG [A21G G41A C60U] is higher in yeast fitness: 0.536 for the first, 0.574 for the second.

Going from GUUCCGUUGGCGUAAUGGUAGCGCGUCUCCCUCCUAAGGAGAAGACUGCGGGUUCCAGUCCCGUGCGGAACG [A21G G56C A65G] to GUUCCGUUGGCGUAAUGGUAGCGCGUCUCCCUGCUAAGGGGAAGACUGCGGGUUCGAGUCCCGUACGGAACG [A21G C33G A40G], the yeast fitness falls from 0.583 to 0.562.

GUUCCGUUGGCGUAAUGGUAGCGUGUCUCCCUCCUAAGGAGAAGACUGCGCGUUCGAGUCCCGUACGGAACG [A21G C24U G51C] and GUUCCGUUGGCGUAAUGGUAGCGCGUAUCCCUCCUAUGGAGAAGACUGCGGGUUCGAGUCCCCUACGGAACG [A21G C27A A37U G63C] cannot be ordered by yeast fitness: ≤ 0.5 for the first, ≤ 0.5 for the second.

First: GUUCCGUUGGCGUAAUGGUAGCACGUUUCCCUCCUAAGGAGAAGACUGCGGGUUCGAGUCCCGUACGGAACG [A21G G23A C27U]
Second: GUUCCGUUGGCGUAAUGGUAGCGCGUCUCCCUCCUAAGGAGAAGACUGCCGGUUCGAGUCCCGUACGGAACG [A21G G50C]
The yeast fitness of the first is lower: 0.75 for the first, 0.76 for the second.

Compared with GUUCCGUUGGCGUAAUGGUAGCGCGUCUCCCUCCUAAGGAGAAGACUGCAGGUUCGAGUCCCGUACGGAACG [A21G G50A], GUUCCGUUGGCGUAAUGGUAGCGCGUCUCCCUCCUAAGGAGAAGACUGCGGGUUCGAGUCUCGUACGGAUCG [A21G C61U A70U] is lower in yeast fitness: 1.14 for the first, 0.776 for the second.

Compared with GUUCCGUUGGCGUAAUGGUAGCGCGUCUCCCUCCUAAGGAGAAGACUGCGGGUUCGAGUCUCGUACGGAGCG [A21G C61U A70G], GUUCCGUUGGCGUAAUGGUAGCGCAUCUCCCUCCUAAGGAGAAGACUCCGGGUUCGAGUCCAGUACGGAACG [A21G G25A G48C C62A] is lower in yeast fitness: 0.761 for the first, ≤ 0.5 for the second.

Going from GUUCCGUUGGCGUAAUGGUAGCCCGUCUCCUUCGUAAGGAGAGGCCUGCGGGUUCGUGUCCCGUACGGAACG [A21G G23C C31U C34G A43G A45C A57U] to GUUCCGUUGGCGUAAUGGUAGCGCGUCUCCCUCCUAAGGAGAAGACUGAGGGUUCAAGUCCCGUACGGAACG [A21G C49A G56A], the yeast fitness falls from 0.574 to 0.533.

Going from GUUCCGUUGGCGUAAUGGUAGCGCGUCUCCCUCCUAAGGAGAAGACUCCGGGUUCGAGUCCCGUAUCGAGCG [A21G G48C C66U G67C A70G] to GUUCCGUUGGCGUAAUGGUAGCGCGUCUGCCUCCUAAGGAGAAGACUGCGGGUUCGAGUCCUGUACGGAACG [A21G C29G C62U], the yeast fitness rises from ≤ 0.5 to 0.651.

Compared with GUUCCGUUGGCGUAAUGGUAGCGCGUUUCCCUCCUAAGGAGAAGACUGCGGGUUCCAGUCCCGUACGGAACG [A21G C27U G56C], GUUCCGUUGGCGUAAUGGUAGCGCGUCUCCCUCCUAAGGAAAAGACUGCGGGUUCGAGUCCCGUACGGAACG [A21G G41A] is higher in yeast fitness: 0.57 for the first, 0.995 for the second.

Compared with GUUCCGUUGGCGUAAUGGUAGCGCGUAUCCCUCCUUAGGGGAAGACUGCGGCUUCGAGUCCCGUACAGAACG [A21G C27A A36U A40G G52C G67A], GUUCCGUUGGCGUAAUGGUAGCGCGUCUCCCUCCUAAGGAGAAGACUGAGGGUUCGAGUCCUGUACGGAACG [A21G C49A C62U] is higher in yeast fitness: ≤ 0.5 for the first, 0.544 for the second.

Going from GUUCCGUUGGCGUAAUGGUAGCGCGUCUCCCUCCUAACGAGAAGACUGCGGGUUCGAGUCCCGUACGGAACG [A21G G38C] to GUUCCGUUGGCGUAAUGGUAGCGCGUCUCCCUCCUAAGGAGAACACUGCGGGUUCGAGUCCCCUACGGAACG [A21G G44C G63C], the yeast fitness falls from 0.674 to ≤ 0.5.

GUUCCGUUGGCGUAAUGGUAGCGCGUCUGCCUCCUAAGGAGAAGAUUGCGGGUUCGAGUUCCGUACCGAACG [A21G C29G C46U C60U G67C] and GUUCCGUUGGCGUAAUGGUAGCGCAUCUCCCUCCUAAGCAGAAGACUGCGGGUUCGAGUCCUGUACGGAACG [A21G G25A G39C C62U] cannot be ordered by yeast fitness: ≤ 0.5 for the first, ≤ 0.5 for the second.

GUUCCGUUGGCGUAAUGGUAGCGCGUCUCCCUCGUAAGGAGUAGACUGCGGGUUCGAGUCCCGUACGGAACG [A21G C34G A42U] and GUUCCGUUGGCGUAAUGGUAGCACGUCUCCUUCCUAAGGAGAAGACUGCGGGUUCGAGUCCCCAAGGGAACG [A21G G23A C31U G63C U64A C66G] cannot be ordered by yeast fitness: ≤ 0.5 for the first, ≤ 0.5 for the second.

Compared with GUUCCGUUGGCGUAAUGGUAGCGCGUCUCCCUCCUAAGAAGAAGACUGCGGGUUCGAGUCCCGUACGGAACG [A21G G39A], GUUCCGUUGGCGUAAUGGUAGCGCAUCUCCCUCCUAAGGAGCAGACUGCGGGUUCGAGUCCCGUACGGAACG [A21G G25A A42C] is lower in yeast fitness: 0.809 for the first, 0.707 for the second.

Compared with GUUCCGUUGGCGUAAUGGUAGCGCGUCUCCCUCAUAAGGAGAAGACUGCGGGUUCGAGUCCCGUACGGAACG [A21G C34A], GUUCCGUUGGCGUAAUGGUAGCGCGUCUCCCUCCUAAGGAGAAGACUGCGGGUUCGAGUACCGUACGGAACG [A21G C60A] is lower in yeast fitness: 0.646 for the first, 0.577 for the second.

Going from GUUCCGUUGGCGUAAUGGUAGCGCGUCUCCCUCCUAAGGAGAAGACUGCGGGUUCGAGUUCCGUACGGAACG [A21G C60U] to GUUCCGUUGGCGUAAUGGUAGCGCGUCUCCCUCCUAAGGAGAAGACUGGGGGUUCCAGUCCCGUACGGAACG [A21G C49G G56C], the yeast fitness falls from 0.713 to ≤ 0.5.

Compared with GUUCCGUUGGCGUAAUGGUAGCGCGUCUCACUCCUAAGGAGAAGACUGCGGGUUCGAGUCCCGUACGGAACG [A21G C30A], GUUCCGUUGGCGUAAUGGUAGCGCGUCUCCCUCCUAAGGAGAAGACUGAGGGUCCGAGUCCCGUGCGGAACG [A21G C49A U54C A65G] is lower in yeast fitness: 1 for the first, ≤ 0.5 for the second.

Going from GUUCCGUUGGCGUAAUGGUAGCGCGUUUCCCUCCUAAGGAGAAGACUGCGGGUUCGAGUCCCGUACGGAGCG [A21G C27U A70G] to GUUCCGUUGGCGUAAUGGUAGCGCGUGUACCUCCUAAGGAGAAGACUGCAGGUUCGAGUCCCGUACGGAACG [A21G C27G C29A G50A], the yeast fitness falls from 0.792 to ≤ 0.5.

Going from GUUCCGUUGGCGUAAUGGUAGCGCGUCUCCCUCUUAAGGAGAAGACUGCGGGUUCGAGUCCCUUACGGAACG [A21G C34U G63U] to GUUCCGUUGGCGUAAUGGUAGCGCGUCUCCUUCCUAAGGAGAAGACUGCGGGUUCGAGUCCCGUACGGAACG [A21G C31U], the yeast fitness rises from ≤ 0.5 to 0.872.
